Source: ChEMBL document CHEMBL3525963, “Tissue distribution and elimination of [14C]apixaban in rats” (Drug Metab Dispos, 2011)

How the values were obtained:
Parameters in all cases: dose 5 mg/kg, dosed compound name [14C]-apixaban, route oral
Conditions in all cases: in vivo
[1] = system: Heart; test: Biodistribution in female Sprague-Dawley rat heart at 5 mg/kg, po administered as single dose measured after 72 hrs; type: ADME, organism-based
Outline: (§1)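 Quantitative whole-body autoradiography was run after a single 5 mg/kg (100 μCi/kg) oral gavage to fasted female or pregnant SD rats, one rat per time point. Carcasses were frozen in hexane/dry ice, and 40 µm sagittal sections were dried at −20°C for at least 48 h. Sections were exposed to a phosphor plate alongside [14C]glucose standards (0.001–6.5 µCi/g). Results are µg eq/g, with LLOQ 0.037 µg eq/g.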

[2] = system: Heart; test: Biodistribution in female Sprague-Dawley rat heart at 5 mg/kg, po administered as single dose measured after 1 hr; type: ADME, organism-based
Outline: (§2)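 [¹⁴C]Apixaban given by oral gavage at 5 mg/kg (100 μCi/kg) in 0.5% Tween 80 in Labrafil (1.0 mg/mL dosing solution) to rats fasted overnight through 4 h post-dose. One rat per time point; carcass frozen in hexane/dry ice. Quantitative whole-body autoradiography used 40 µm sagittal sections and a phosphor imaging plate calibrated with [¹⁴C]glucose standards (0.001–6.5 μCi/g). Read-out in µg eq apixaban/g; LLOQ 0.037 μg eq/g.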

[3] = system: Rattus norvegicus; test: Biodistribution in fetal kidney of pregnant Sprague-Dawley rat at 5 mg/kg, po administered as single dose measured after 0.5 hrs; type: ADME, organism-based
Outline: (§3)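 Pregnant rats, 270-319 g and fasted overnight, received [14C]apixaban by oral gavage at 100 μCi/kg in 0.5% Tween 80/Labrafil. One dam per time point was euthanized and frozen in hexane/dry ice. Fetal tissue radioactivity was measured by QWBA on 40 µm sagittal sections calibrated with [14C]glucose standards. Values are in µg eq/g, with LLOQ 0.037 μg eq/g.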

[4] = system: Rattus norvegicus; test: Biodistribution in fetal blood of pregnant Sprague-Dawley rat at 5 mg/kg, po administered as single dose measured after 1 hr; type: ADME, organism-based; outline: as §3
[5] = system: Harderian gland; test: Biodistribution in female Sprague-Dawley rat harderian gland at 5 mg/kg, po administered as single dose measured after 24 hrs; type: ADME, organism-based; outline: as §1
[6] = system: Pancreas; test: Biodistribution in male Sprague-Dawley rat pancreas at 5 mg/kg, po administered as single dose measured after 24 hrs; type: ADME, organism-based
Outline: (§4)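 [14C]apixaban (1.0 mg/mL, 20 μCi/mL) in 0.5% Tween 80 in Labrafil, given by oral gavage at 100 μCi/kg to male rats (225-252 g) fasted overnight through 4 h post-dose. One rat per time point. Carcasses frozen in hexane/dry ice and cut into 40 µm sagittal sections. QWBA read on phosphor plates against [14C]glucose standards, reported as µg eq/g. LLOQ 0.037 µg eq/g.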

[7] = system: Rattus norvegicus; test: Biodistribution in pregnant Sprague-Dawley rat pituitary gland at 5 mg/kg, po administered as single dose measured after 1 hr; type: ADME, organism-based
[8] = system: Lung; test: Biodistribution in pregnant Sprague-Dawley rat lung at 5 mg/kg, po administered as single dose measured after 8 hrs; type: ADME, organism-based
[9] = system: Rattus norvegicus; test: Biodistribution in fetal kidney of pregnant Sprague-Dawley rat at 5 mg/kg, po administered as single dose measured after 24 hrs; type: ADME, organism-based; outline: as §1
[10] = system: Rattus norvegicus; test: Biodistribution in female Sprague-Dawley rat brown fat at 5 mg/kg, po administered as single dose measured after 1 hr; type: ADME, organism-based, Brown adipose tissue
Outline: (§5)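 [14C]apixaban (20 μCi/mL in dosing solution) in 0.5% Tween 80 in Labrafil given by oral gavage to fasted female rats, 206-213 g, at 100 μCi/kg. One rat per time point was euthanized and snap-frozen. Sagittal 40 µm whole-body sections were read by QWBA phosphor imaging against [14C]glucose standards. Results are in µg eq apixaban/g, with LLOQ 0.037 μg eq/g.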

[11] = system: Heart; test: Biodistribution in pregnant Sprague-Dawley rat heart at 5 mg/kg, po administered as single dose measured after 24 hrs; type: ADME, organism-based
Outline: (§6)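 Fasted pregnant SD rats (n=6, 270-319 g) each received one oral gavage dose of [14C]apixaban, 5 mg/kg (100 μCi/kg), in 0.5% Tween 80/Labrafil. One rat was killed at each of 0.5, 1, 4, 8, 24 and 48 h. Carcasses were frozen in hexane/dry ice, cut into 40 µm sagittal sections, exposed to phosphor plates and quantified against [14C]glucose standards as µg eq/g. LLOQ was 0.037 µg eq/g.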

[12] = system: Rattus norvegicus; test: Biodistribution in female Sprague-Dawley rat pituitary gland at 5 mg/kg, po administered as single dose measured after 0.5 hrs; type: ADME, organism-based; outline: as §5
[13] = system: Thymus; test: Biodistribution in male Sprague-Dawley rat thymus at 5 mg/kg, po administered as single dose measured after 8 hrs; type: ADME, organism-based
[14] = system: Heart; test: Biodistribution in male Sprague-Dawley rat heart at 5 mg/kg, po administered as single dose measured after 72 hrs; type: ADME, organism-based
Outline: (§7)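 Fasted male SD rats (225-252 g) each received one oral gavage dose of [14C]apixaban, 5 mg/kg (100 μCi/kg), in 0.5% Tween 80/Labrafil vehicle. One rat was killed per time point, from 0.5 to 168 h. Frozen carcasses were cut into 40 µm sagittal whole-body sections and read by QWBA phosphor imaging against [14C]glucose calibrants. Results are in µg apixaban eq/g; BLQ <0.037 µg eq/g.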

[15] = system: Rattus norvegicus; test: Biodistribution in female Sprague-Dawley rat salivary gland at 5 mg/kg, po administered as single dose measured after 72 hrs; type: ADME, organism-based; outline: as §1
[16] = system: Rattus norvegicus; test: Biodistribution in pregnant Sprague-Dawley rat pituitary gland at 5 mg/kg, po administered as single dose measured after 4 hrs; type: ADME, organism-based
[17] = system: Thymus; test: Biodistribution in pregnant Sprague-Dawley rat thymus at 5 mg/kg, po administered as single dose measured after 4 hrs; type: ADME, organism-based
[18] = system: Adrenal gland; test: Biodistribution in male Sprague-Dawley rat adrenal gland at 5 mg/kg, po administered as single dose measured after 24 hrs; type: ADME, organism-based; outline: as §7
[19] = system: Heart; test: Biodistribution in pregnant Sprague-Dawley rat heart at 5 mg/kg, po administered as single dose measured after 0.5 hrs; type: ADME, organism-based
[20] = system: Adrenal gland; test: Biodistribution in pregnant Sprague-Dawley rat adrenal gland at 5 mg/kg, po administered as single dose measured after 48 hrs; type: ADME, organism-based; outline: as §6
[21] = system: Rattus norvegicus; test: Biodistribution in fetal brain of pregnant Sprague-Dawley rat at 5 mg/kg, po administered as single dose measured after 8 hrs; type: ADME, organism-based
Outline: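 Pregnant SD rats received a single oral gavage of [14C]apixaban at 5 mg/kg (100 μCi/kg; 1.0 mg/mL, 20 μCi/mL in 0.5% Tween 80/Labrafil) after fasting, one dam per time point. Frozen carcasses were cut into 40 µm sagittal sections and read by phosphor-imaging QWBA against [14C]glucose standards. Fetal tissue radioactivity is reported as µg eq/g, with LLOQ 0.037 µg eq/g.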

[22] = system: Thymus; test: Biodistribution in female Sprague-Dawley rat thymus at 5 mg/kg, po administered as single dose measured after 1 hr; type: ADME, organism-based; outline: as §2
[23] = system: Rattus norvegicus; test: Biodistribution in pregnant Sprague-Dawley rat salivary gland at 5 mg/kg, po administered as single dose measured after 4 hrs; type: ADME, organism-based
[24] = system: Rattus norvegicus; test: Biodistribution in female Sprague-Dawley rat kidney cortex at 5 mg/kg, po administered as single dose measured after 0.5 hrs; type: ADME, organism-based; outline: as §5
[25] = system: Blood; test: Biodistribution in male Sprague-Dawley rat blood at 5 mg/kg, po administered as single dose measured after 4 hrs; type: ADME, organism-based; outline: as §2
[26] = system: Liver; test: Biodistribution in male Sprague-Dawley rat liver at 5 mg/kg, po administered as single dose measured after 24 hrs; type: ADME, organism-based; outline: as §4

Q: How did the Radiolabel recovery [1] turn out when `COc1ccc(-n2nc(C(N)=O)c3c2C(=O)N(c2ccc(N4CCCC[14C]4=O)cc2)CC3)cc1` was run?
A: Not detected assumed BLQ

Q: What about the Radiolabel recovery [2] of the same compound?
A: 0.54 ugequiv/g

Q: And the Radiolabel recovery [3]?
A: 0.24 ugequiv/g

Q: What about the Radiolabel recovery [4] of the same compound?
A: 0.31 ugequiv/g

Q: And the Radiolabel recovery [5]?
A: Not detected assumed BLQ

Q: And the Radiolabel recovery [6]?
A: < 0.037 ugequiv/g

Q: And the Radiolabel recovery [7]?
A: 0.93 ugequiv/g

Q: What about the Radiolabel recovery [8] of the same compound?
A: 0.15 ugequiv/g

Q: And the Radiolabel recovery [9]?
A: Not sampled as not visualised in autoradiograph

Q: And the Radiolabel recovery [10]?
A: 0.77 ugequiv/g

Q: What about the Radiolabel recovery [11] of the same compound?
A: Not detected assumed BLQ

Q: What about the Radiolabel recovery [12] of the same compound?
A: 0.43 ugequiv/g

Q: And the Radiolabel recovery [13]?
A: 0.06 ugequiv/g

Q: And the Radiolabel recovery [14]?
A: Not detected assumed BLQ

Q: What about the Radiolabel recovery [15] of the same compound?
A: Not detected assumed BLQ

Q: And the Radiolabel recovery [16]?
A: 0.75 ugequiv/g

Q: And the Radiolabel recovery [17]?
A: 0.54 ugequiv/g

Q: What about the Radiolabel recovery [18] of the same compound?
A: Not sampled as not visualised in autoradiograph

Q: What about the Radiolabel recovery [19] of the same compound?
A: 0.68 ugequiv/g

Q: What about the Radiolabel recovery [20] of the same compound?
A: Not sampled as not visualised in autoradiograph

Q: What about the Radiolabel recovery [21] of the same compound?
A: < 0.037 ugequiv/g

Q: And the Radiolabel recovery [22]?
A: 0.27 ugequiv/g

Q: What about the Radiolabel recovery [23] of the same compound?
A: 1.03 ugequiv/g

Q: And the Radiolabel recovery [24]?
A: 0.82 ugequiv/g

Q: And the Radiolabel recovery [25]?
A: 0.6 ugequiv/g

Q: What about the Radiolabel recovery [26] of the same compound?
A: < 0.037 ugequiv/g
